Consider two compounds from ChEMBL document CHEMBL2311271 (Eur J Med Chem, 2013).

The structures appear in SMILES notation.

The test system of data set [1] is HepG2. The data set is described as follows: Cytotoxicity against human HepG2 cells by MTT assay. The data set is classed as functional, cell-based. The method in brief: (§1)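 Cells grown in RPMI-1640 with 10% fetal calf serum plus penicillin and streptomycin, 37 °C, 5% CO₂. Compounds in DMSO, final ≤2% (v/v), tested in 96-well cultures with MTT staining. IC₅₀ = concentration cutting optical density 50% versus untreated cells; three replicate wells per point; mean of three independent determinations.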

Data set [2] relates to Lewis lung carcinoma cell line. The data set is described as follows: Antitumor activity against mouse LLC cells xenografted in mouse assessed as tumor inhibition at 20 mg/kg, ip qd for 7 days measured every 3 days for 21 days. The data set is classed as functional. The following applies: route intraperitoneal.
Data set [3] relates to Bel-7402. Briefly: Cytotoxicity against human Bel7402 cells by MTT assay. The data set is classed as functional, cell-based. The method in brief: as §1
Data set [4] concerns MCF7. The data set is described as follows: Cytotoxicity against human MCF7 cells by MTT assay. It counts as functional, cell-based. The procedure, abridged:
as §1

The subject of data set [5] is Mus musculus. The data set is described as follows: Neurotoxicity in ip dosed C57BL/6 mouse assessed as tremble, twitch, jumping and supination response. It counts as toxicity, organism-based. The following applies: in vivo. The method in brief:
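C57BL/6 mice (9–12 weeks, 18–22 g), fasted overnight with water, dosed i.p. with 1.0–500 mg/kg in 0.5% CMC-Na; 10 per group (5 male, 5 female). Watched continuously 2 h for tremor, twitch, jumping, supination and other behavior, then intermittently to 24 h and occasionally to 14 days; killed day 14, with heart, liver and kidneys inspected.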

Data set [6] has as its system HeLa. Briefly: Cytotoxicity against human HeLa cells by MTT assay. The data set is classed as functional, cell-based. The procedure, abridged:
as §1

In data set [7] the test system is BGC-823. Briefly: Cytotoxicity against human BGC823 cells by MTT assay. It counts as functional, cell-based. The method in brief:
as §1

Data set [8] is described as follows: Acute toxicity in ip dosed C57BL/6 mouse measured up to 14 days. It counts as organism-based. The following applies: in vivo. The method in brief: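 Healthy C57BL/6 mice (9–12 weeks, 18–22 g), fasted overnight, 10 per group (5 male, 5 female). Single i.p. dose, 1.0 to 500 mg/kg in 0.5% CMC-Na. Watched continuously for 2 h, intermittently over 24 h, then occasionally to day 14 for behaviour, deaths and delayed effects. Heart, liver and kidneys inspected at necropsy. LD50 derived graphically.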

Data set [9] can be described thus: Antitumor activity against mouse Sarcoma 180 cells xenografted in mouse assessed as tumor inhibition at 20 mg/kg, ip qd for 7 days measured every 3 days for 21 days. The data set is classed as functional. The following applies: Sarcoma-180, ip, route intraperitoneal.
Data set [10] concerns Lewis lung carcinoma cell line. The data set is described as follows: Antitumor activity against mouse LLC cells xenografted in mouse assessed as tumor inhibition at 1 mg/kg, ip qd for 7 days measured every 3 days for 21 days. The data set is classed as functional. The following applies: route intraperitoneal.
Data set [11] has as its system A549. The data set is described as follows: Cytotoxicity against human A549 cells by MTT assay. The data set is classed as functional, cell-based. The method in brief: as §1
Data set [12] has as its system 769-P. The data set is described as follows: Cytotoxicity against human 769-P cells by MTT assay. The data set is classed as functional, cell-based. The method in brief:
as §1

Data set [13] in a line: Antitumor activity against mouse Sarcoma 180 cells xenografted in mouse assessed as tumor inhibition at 1 mg/kg, ip qd for 7 days measured every 3 days for 21 days. It counts as functional. The following applies: Sarcoma-180, ip, route intraperitoneal.
Data set [14] relates to SCaBER. Briefly: Cytotoxicity against human SCaBER cells by MTT assay. It counts as functional, cell-based. The procedure, abridged: as §1
Data set [15] in a line: Cytotoxicity against human Blu-87 cells by MTT assay. The data set is classed as functional, cell-based. The method in brief:
as §1

Data set [16] concerns CWR22R. The data set is described as follows: Cytotoxicity against human 22Rv1 cells by MTT assay. It counts as functional, cell-based. The method in brief:
as §1

The test system of data set [17] is 786-0. The data set is described as follows: Cytotoxicity against human 786-0 cells by MTT assay. The data set is classed as functional, cell-based. The procedure, abridged:
as §1

The subject of data set [18] is U-251. The data set is described as follows: Cytotoxicity against human U251 cells by MTT assay. The data set is classed as functional, cell-based. The method in brief: as §1
Data set [19] concerns HT-29. The data set is described as follows: Cytotoxicity against human HT-29 cells by MTT assay. The data set is classed as functional, cell-based. The procedure, abridged:
as §1

The test system of data set [20] is A-375. The data set is described as follows: Cytotoxicity against human A375 cells by MTT assay. The data set is classed as functional, cell-based. The method in brief:
as §1

The test system of data set [21] is KB. Briefly: Cytotoxicity against human KB cells by MTT assay. It counts as functional, cell-based. The procedure, abridged:
as §1

The test system of data set [22] is OS-RC-2. Briefly: Cytotoxicity against human OS-RC2 cells by MTT assay. The data set is classed as functional, cell-based. The procedure, abridged:
as §1

For the compound `CCC(CC)Oc1ccc2c3ccnc(C)c3n(CCCc3ccccc3)c2c1`, the IC50 was determined as 7.3 µM in data set [1]; 34.3 µM in data set [3]; 41.9 µM in [4]; 70.1 µM in data set [6]; 18.3 µM in data set [7]. Moreover, the inhibition in vivo at 20 mg/kg in [2] stood at 27.1%; in data set [9] it was 30.1%. For the same compound, the Activity result in [5] is reported as “Non-toxic”. In data set [8], the LD50 at 336 h is 100 mg/kg.
`Cc1c2c(cc[n+]1Cc1ccccc1)c1ccc(OCc3ccccc3)cc1n2CC(C)C.[Br-]`: the values for the inhibition in vivo at 1 mg/kg in data set [10] and in [13] were 23.7% and 52.6%, respectively. Besides, the IC50 in [11] is 3.5 µM; in [12], 2.4 µM; in [14], 4.6 µM; in [15] it was 6.9 µM; in [16] it was less than 1.5 µM; in data set [17], less than 1.5 µM. Further, the IC50 in data set [18] was less than 1.5 µM; in data set [19] it was 3.4 µM; in data set [20], 3.3 µM; in data set [21] it was less than 1.5 µM; in [22] it was 4.6 µM. For the same compound, in data set [5], the Activity result is reported as “Non-toxic”. This compound also gave a 50% lethal dose (LD50) at 336 h in data set [8] of 5 mg/kg.
